Hits are enriched below; roughly 1.5% of the tested compounds scored in any of these assays.
EBI2 antag: antagonists of human EBI2 receptor. inhibition, % at 5 µM. P32249. actives 0.81% (n = 360,000). EBI2 beta-arrestin recruitment, luminescence, 7a,25-OHC stimulated; in the data active means inhibition above about 38%;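 further: enzyme fragment complementation signal reports receptor beta-arrestin coupling in cells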
Target sequence (P32249 whole entry, looked up, the tested form may be a part): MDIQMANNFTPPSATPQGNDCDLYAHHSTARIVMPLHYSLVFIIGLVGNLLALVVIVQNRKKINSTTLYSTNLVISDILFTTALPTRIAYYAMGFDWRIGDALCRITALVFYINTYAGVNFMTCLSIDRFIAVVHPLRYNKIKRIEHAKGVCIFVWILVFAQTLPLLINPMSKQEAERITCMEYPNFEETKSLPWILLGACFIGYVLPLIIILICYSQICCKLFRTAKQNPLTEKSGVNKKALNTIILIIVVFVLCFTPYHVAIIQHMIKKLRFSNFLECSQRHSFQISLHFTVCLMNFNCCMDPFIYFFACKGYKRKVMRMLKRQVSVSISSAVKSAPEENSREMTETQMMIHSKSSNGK
CXCR6 inh: CXCR6 (human) receptor inhibition; O00574; CHO-K1 PathHunter CXCR6 beta-arrestin, luminescence; inhibition, % at 20 µM; actives 0.36% (n = 360,000); AID 602244; in the data active means inhibition above about 34%, passing the limit was not always enough;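 further: antagonist mode with CXCL16 agonist at 10 nM final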
APJ antagonist: APJ receptor antagonism; AID 2521; actives 0.32% (n = 330,000); inhibition, % at 20 µM; CHO-K1 APJ beta-arrestin complementation, luminescence; P35414;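 active means inhibition above about 40% at 20 µM, limit read from the data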;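 further: cells challenged with 10 nM apelin-13 agonist together with compound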
CCR6 antagonist: antagonists of human CCR6 receptor | P51684 | CHO-K1 CCR6 PathHunter beta-arrestin, luminescence, CCL20-stimulated | inhibition, % at 20 µM | actives 0.49% (n = 340,000) | AID 493098;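 active means compounds whose inhibition of the agonist-driven luminescence signal at 20 µM reaches about 50%, limit read from the data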;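 further: cells stimulated with CCL20 at 14 nM final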
APJ agonist: agonists of human APJ apelin receptor. P35414. CHO-K1 APJ PathHunter beta-arrestin, luminescence; 0% DMSO wells, 100% apelin. activation, % at 20 µM. actives 0.11% (n = 330,000). AID 2520;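 active means activation more than six SD over the plate average, tested at 20 µM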
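Assay system: engineered CHO-K1 APJ arrestin reporter cells; Amount: 1000 CHO-K1 reporter cells seeded per well; Dosing: one dose, 20 µM compound, 1% DMSO; Times: compound stimulation 90 min at 25 °C, detection 60 min; Measured by: luminescent beta-gal fragment complementation, chemiluminescent substrate; Read-out: APJ–arrestin association signal; Controls: DMSO vs Apelin-13 10 nM.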
hiPSC survival: enhancers of human iPSC single-cell survival; hiPSC single-cell survival, ATPlite luminescence; 100% = ROCK inhibitor wells, 0% = DMSO; AID 602274; survival enhancement, % at 20 µM; actives 0.044% (n = 360,000); in the data active means survival enhancement above about 18%;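 further: cells exposed to compounds for 16 hours before the ATP read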
A number is an active result; . = inactive; / = not tested or not shown.

SMILES	EBI2 antag	CXCR6 inh	APJ antagonist	CCR6 antagonist	APJ agonist	hiPSC survival
COc1ccc(/C=C(\C#N)C(=O)N2COCC2(C)C)cc1	.	.	.	.	.	.
CC(=O)Nc1nnc([N+](=O)[O-])s1	.	.	/	/	/	.
COc1cc(N=Nc2cccc(S(N)(=O)=O)c2)c2ccccc2c1N	.	.	/	67	/	.
O=C(O)c1cccc(NC(=O)c2ccc3c(c2)C(=O)N(CC2CCCO2)C3=O)c1 (stereo not drawn)	.	.	.	.	.	.
Cc1ccnc(N2C(=O)c3cccc4c([N+](=O)[O-])ccc(c34)C2=O)c1	.	42	.	.	.	.
COc1ccc(-n2c(Cc3cccn3C)nnc2SCC(=O)Nc2ccccc2)cc1	.	.	.	.	.	.
N#Cc1ccccc1Cn1cc(/C=C/[N+](=O)[O-])c2ccccc21	.	.	.	55	.	.
Cc1cc(C(=O)CCC(=O)N2CCN(c3ccccc3)CC2)c(C)s1	.	.	.	.	.	.
C=C(C(=O)Nc1ccccc1)c1ccc(C)cc1	.	.	.	.	.	.
Oc1ccc(-c2onc(C(F)(F)F)c2-c2cscn2)c(O)c1	.	.	.	.	.	20
O=C(Nc1ccc(N2CCOCC2)cc1)c1cccc(S(=O)(=O)N2CCCC2)c1	.	.	.	.	.	24
N=c1nc2n(cc1F)C1OC(CO)C(O)C1O2 (stereo not drawn)	.	.	/	.	/	.
COc1ccc(/C=C/c2nc3ccccc3n2Cc2ccccc2OC)cc1	55	.	.	.	.	.
Cc1ccc(OCCN2C(=O)C(=O)c3cc(C)ccc32)cc1	.	.	.	52	.	.
CN(/N=C/c1cc(Br)cc(Br)c1O)c1cccc(C(F)(F)F)n1	.	58	.	/	.	.
CC(C)N=c1cc2n(-c3ccc(Cl)cc3)c3ccccc3nc-2cc1Nc1ccc(Cl)cc1	.	46	67	.	.	.
CC(C)C[C@H]1CN(CCCC[C@@H]2CNC(=O)C(=O)N2CCc2ccccc2)C(=O)C(=O)N1CCc1ccc(O)cc1	.	.	/	/	/	.
CC(Oc1ccccc1)C(=O)Nc1cc(Cl)ccc1-n1cncn1 (stereo not drawn)	.	.	.	.	.	.
CC(NC(=O)/C(C#N)=C/c1ccc([N+](=O)[O-])o1)c1ccccc1 (stereo not drawn)	.	50	.	/	.	.
O=C(COC(=O)CNC(=O)c1ccccc1Cl)Nc1ccccc1Cl	.	.	.	.	.	.
C#CCN(C[C@@H]1[C@@H](OC(=O)NCc2ccccc2F)[C@@H](OC(=O)NCc2ccccc2F)Cn2c(=O)ccc(=O)n21)S(=O)(=O)c1ccc(C)cc1	55	.	/	/	/	.
Cc1ccc([C@H]2C[C@@H](n3cc(-c4ccc(F)cc4)nn3)[C@H](O)CN2C(=O)C2CCCCC2)cc1	.	.	/	/	/	.
O=C(Nc1ccc(S(=O)(=O)N2CCCCC2)cc1)c1ccncc1	.	.	.	58	.	.
COc1ccc(NC(=O)C(CC(=O)O)Cc2ccccc2)cc1 (stereo not drawn)	.	.	.	.	.	.
COc1cc(NC(=O)C(C)N2CCN(C(=O)C3CC3)CC2)cc(OC)c1 (stereo not drawn)	.	.	.	.	.	.
SMILES	EBI2 antag	CXCR6 inh	APJ antagonist	CCR6 antagonist	APJ agonist	hiPSC survival
COc1ccc(Nc2c(-c3ccc(C)cc3)nc3cnccn23)cc1	.	.	.	.	.	.
O=C1c2ccccc2-c2nnc(-c3ccc(F)cc3)cc21	48	.	.	.	.	.
O=[N+]([O-])c1ccc(CN2CCN(c3ccc([N+](=O)[O-])cc3)CC2)cc1	.	.	.	.	.	.
Cc1ccc(OCC(=O)NCCC2=CCCCC2)cc1	.	.	.	.	.	.
O=C1NC(=S)SC1=C1CCCCCC1	.	.	.	51	.	.
Clc1ccc(CSc2nccn2Cc2ccccc2)cc1	77	.	.	.	.	.
C=CCc1cccc(/C=N/NC(=O)C(C)Nc2ccc(C)cc2)c1O (stereo not drawn)	41	.	.	.	.	.
c1ccc(N=NC2=NN(c3ccccc3)CS2)cc1	.	42	/	/	/	.
COc1ccc(C[C@H]2c3cc(O)c(OC)cc3CC[N+]2(C)[O-])cc1O (stereo partly drawn)	.	.	.	59	.	.
CC(=O)C[C@H](O)CC(=O)[C@@H]1OC(=O)CCCCCCCCc2ccccc21	.	.	.	.	.	.
O=C(O)c1ccccc1C(=O)c1cccc2c(Br)cccc12	.	.	/	.	/	.
Cc1cccc2c1c1ccc3c(c1n2C)C(=O)C=CC3=O	.	44	/	89	/	.
CCOC(=O)c1cc(-c2ccccc2)nc2nc(N(CC)CC)sc12	.	.	.	.	.	.
O=c1cc(-c2c(F)c(F)c(F)c(F)c2F)oc2c(F)c(F)c(F)c(F)c12	/	/	52	/	.	/
COc1ccccc1OCC(=O)NC1CCCc2ccccc21 (stereo not drawn)	.	.	.	.	.	.
COc1ccc(Cl)cc1CC=NNC(=O)c1cccc(C)c1O	.	.	/	.	/	.
Cc1ccc(OCCCN2C(=O)C(=O)c3cccc(C)c32)cc1	.	.	.	57	.	.
CCOCCCNC(=O)/C(C#N)=C/c1ccc([N+](=O)[O-])o1	.	.	.	.	.	29
O=C(COC(=O)CCC(=O)c1ccc(F)cc1)NCc1ccccc1Cl	.	.	.	.	.	.
O=C(CC(O)c1ccncc1)c1ccccc1O (stereo not drawn)	.	.	/	.	/	.
COc1cc(CC(CC(=O)O)CC(C)OCc2ccccc2)cc(OC)c1 (stereo not drawn)	.	.	.	.	.	20
CC(=O)Nc1ccc(NC(=O)C(C)OC(=O)[C@@H]2CCCN2C(=O)c2cccs2)cc1 (stereo partly drawn)	.	.	.	.	.	.
COc1ccccc1CN(CC(=O)NCc1ccco1)C(=O)CNS(=O)(=O)c1ccccc1	.	.	.	61	.	.
NC(=O)CC(NC(=O)c1ccccc1)C(=O)O (stereo not drawn)	.	.	.	.	.	20
CCCOc1ccc(C(=O)NNC(=S)NC(=O)c2ccco2)cc1	.	.	.	70	.	.
CCOC(=O)[C@]12CCCC=C1N(Cc1cccc3ccccc13)C(=O)[C@H](CC(=O)N1CCN(C(=O)C3CC3)CC1)C2	.	.	/	/	/	.
O=C1c2ccccc2-c2nnc(-c3ccc(O)cc3)cc21	.	.	.	.	.	.
CC(=O)Nc1ccc(C(=O)OCC(=O)c2ccc(S(=O)(=O)N3CCCCC3)cc2)cc1	.	.	.	.	.	.
CCOC(=O)Nc1nnc(/C=C/c2ccc(OC)cc2)s1	.	.	.	.	.	.
